In ChEMBL document CHEMBL1156731, “Antifungal activity of synthetic di(hetero)arylamines based on the benzo[b]thiophene moiety” (2008):
In brackets after ≈: the same amount, converted by molar mass. Activity calls are given as the source filed them. The calls are words filed in the database; no cut-off is given here.

What was measured:
[1] = test system: Aspergillus flavus; assay: Antifungal activity against Aspergillus flavus F44 after 3 days by broth macrodilution method; format: functional; conditions: 72 h
How it was run: (§1)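 Aspergillus inoculum from 3-day SDA subcultures at 30 °C; conidial suspension in 0.85% saline, diluted in RPMI 1640 (L-glutamine, no bicarbonate, 0.165 M MOPS, pH 7.0) to 1-2 × 10^4 CFU/mL. Twofold dilutions 200-0.8 µg/mL from DMSO stock (final DMSO ≤2%); macrodilution per CLSI M38-A, 30 °C, 3 days. MIC = lowest concentration giving 80% turbidity reduction vs drug-free control; MFC by subculture on SDA. Three independent experiments in duplicate.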

[2] = test system: Microsporum canis; assay: Antifungal activity against Microsporum canis FF1 after 5 days by broth macrodilution method; format: functional; conditions: 120 h
How it was run: (§2)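 Dermatophytes grown 5 days on SDA at 30 °C, subcultured. Conidial suspensions in saline were adjusted in MOPS-buffered RPMI 1640 (pH 7.0) to 1-2 × 10^4 CFU/mL. Macrodilution adapted from CLSI M38-A with 200-0.8 µg/mL twofold dilutions (DMSO ≤2%), incubated at 30 °C for 5 days. MIC at 80% turbidity reduction vs control; MFC by SDA subculture at 30 °C. Triplicate experiments in duplicate.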

[3] = test system: Trichophyton mentagrophytes; assay: Antifungal activity against Trichophyton mentagrophytes FF7 after 5 days by broth macrodilution method; format: functional; conditions: 120 h; how it was run: as §2
[4] = test system: Epidermophyton floccosum; assay: Antifungal activity against Epidermophyton floccosum FF9 after 5 days by broth macrodilution method; format: functional; conditions: 120 h; how it was run: as §2
[5] = test system: Candida tropicalis; assay: Antifungal activity against Candida tropicalis ATCC 13803 after 48 hrs by broth macrodilution method; format: functional; conditions: ATCC 13803, 48 h
How it was run: (§3)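 Yeasts grown 1 day on SDA at 37 °C, subcultured, suspended in saline and diluted in MOPS-buffered RPMI 1640 (pH 7.0) to 1-2 × 10^3 CFU/mL. Broth macrodilution per CLSI M27-A2, twofold dilutions 200-0.8 µg/mL (DMSO ≤2% final), aerobic, 37 °C, 48 h. MIC = 80% turbidity reduction vs drug-free control; MFC from SDA subculture at 37 °C. Three independent experiments in duplicate.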

[6] = test system: Trichophyton rubrum; assay: Antifungal activity against Trichophyton rubrum FF5 after 5 days by broth macrodilution method; format: functional; conditions: 120 h; how it was run: as §2
[7] = test system: Candida albicans; assay: Antifungal activity against Candida albicans ATCC 10231 after 48 hrs by broth macrodilution method; format: functional; conditions: ATCC 10231, 48 h; how it was run: as §3
[8] = test system: Nannizzia gypsea; assay: Antifungal activity against Microsporum gypseum FF3 after 5 days by broth macrodilution method; format: functional; conditions: 120 h; how it was run: as §2
[9] = test system: Pichia kudriavzevii; assay: Antifungal activity against Candida krusei ATCC 6258 after 48 hrs by broth macrodilution method; format: functional; conditions: ATCC 6258, 48 h; how it was run: as §3
[10] = test system: Nakaseomyces glabratus; assay: Antifungal activity against Candida glabrata D10R after 48 hrs by broth macrodilution method; format: functional
How it was run: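 Broth macrodilution per CLSI M27-A2 (minor modifications). Inoculum 1-2 × 10^3 CFU/mL in RPMI 1640 with L-glutamine, MOPS-buffered 0.165 M, pH 7.0. Twofold dilutions 200-0.8 µg/mL from DMSO stock (final DMSO ≤2%). Aerobic, 37 °C, 48 h. MIC = lowest concentration giving 80% turbidity reduction versus drug-free control. Three independent experiments in duplicate.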

[11] = test system: Candida albicans; assay: Antifungal activity against Candida albicans D5 after 48 hrs by broth macrodilution method; format: functional; how it was run: as §3
[12] = test system: Aspergillus niger; assay: Antifungal activity against Aspergillus niger ATCC 16404 after 3 days by broth macrodilution method; format: functional; conditions: ATCC 16404, 72 h; how it was run: as §1
[13] = test system: Aspergillus fumigatus; assay: Antifungal activity against Aspergillus fumigatus ATCC 46645 after 3 days by broth macrodilution method; format: functional; conditions: ATCC 46645, 72 h; how it was run: as §1
[14] = test system: Candida albicans; assay: Antifungal activity against Candida albicans ATCC 10231 assessed as red fluorescence stained with PI by flow cytometry; format: functional
How it was run: (§4)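 Overnight SDA cells suspended in RPMI 1640 at (2.0 ± 0.2) × 10^6 CFU/mL. Twofold dilutions 256 to one µg/mL applied at 35 °C, humid, no agitation, 2, 4 and 24 h. Washed; FUN-1 0.5 µM in PBS/2% glucose (20 min, 35 °C, FL2) or PI 1 µg/mL with 0.125% deoxycholate (~10 min, room temperature, FL3). ≥7500 events; marker included ≤5% of drug-free control cells.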

[15] = test system: Aspergillus fumigatus; assay: Antifungal activity against Aspergillus fumigatus ATCC 46645 assessed as red fluorescence stained with FUN1 by flow cytometry; format: functional, organism-based
How it was run: (§5)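 Conidia from 4–7-day SDA cultures suspended in water with 0.01% Tween 80 at (2.0 ± 0.2) × 10^6 CFU/mL. Exposed to twofold dilutions 256 to one µg/mL at 35 °C, water bath with agitation, 3, 4 and 24 h. FUN-1 0.5 µM (20 min, 35 °C, FL2) or PI 1 µg/mL (1 h, 35 °C, FL3); ≥7500 events; positive-cell marker set at ≤5% of drug-free controls.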

[16] = test system: Aspergillus fumigatus; assay: Antifungal activity against Aspergillus fumigatus ATCC 46645 assessed as red fluorescence stained with PI by flow cytometry; format: functional; how it was run: as §5
[17] = test system: Candida albicans; assay: Antifungal activity against Candida albicans ATCC 10231 assessed as red fluorescence stained with FUN1 by flow cytometry; format: functional; how it was run: as §4

Structure (SMILES): CCOC(=O)c1sc2ccccc2c1Nc1ccc(OC)cc1
- MFC [1]: > 200 µg/mL
- MIC [1]: > 200 µg/mL
- MFC [2]: > 200 µg/mL
- MIC [2]: > 200 µg/mL
- MFC [3]: > 200 µg/mL
- MIC [3]: > 200 µg/mL
- MFC [4]: > 200 µg/mL
- MIC [4]: > 200 µg/mL
- MFC [5]: > 200 µg/mL
- MIC [5]: > 200 µg/mL
- MFC [6]: > 200 µg/mL
- MIC [6]: > 200 µg/mL
- MFC [7]: > 200 µg/mL
- MIC [7]: > 200 µg/mL
- MFC [8]: > 200 µg/mL
- MIC [8]: > 200 µg/mL
- MFC [9]: > 200 µg/mL
- MIC [9]: > 200 µg/mL
- MFC [10]: > 200 µg/mL
- MIC [10]: > 200 µg/mL
- MFC [11]: > 200 µg/mL
- MIC [11]: > 200 µg/mL
- MFC [12]: > 200 µg/mL
- MIC [12]: > 200 µg/mL
- MFC [13]: > 200 µg/mL
- MIC [13]: > 200 µg/mL

Structure (SMILES): C[C@@H]1[C@H](O)[C@@H](C)/C=C/C=C/C=C/C=C/C=C/C=C/C=C/[C@H](O[C@@H]2O[C@H](C)[C@@H](O)[C@H](N)[C@@H]2O)C[C@@H]2O[C@](O)(C[C@@H](O)C[C@@H](O)[C@H](O)CC[C@@H](O)C[C@@H](O)CC(=O)O[C@H]1C)C[C@H](O)[C@H]2C(=O)O [AMPHOTERICIN B]
- MFC [1]: 8 µg/mL (≈ 8.66 µM)
- MIC [1]: 2 µg/mL (≈ 2.16 µM)
- Activity [14]: 40%
- Activity [15]: Active
- Activity [16]: 40%
- MFC [12]: 4 µg/mL (≈ 4.33 µM)
- MIC [12]: 1 µg/mL (≈ 1.08 µM)
- MFC [13]: 4 µg/mL (≈ 4.33 µM)
- MIC [13]: 2 µg/mL (≈ 2.16 µM)
- Activity [17]: 60%

Structure (SMILES): CCOC(=O)c1sc2ccccc2c1Nc1cccnc1
- MFC [1]: > 200 µg/mL
- MIC [1]: > 200 µg/mL
- MFC [2]: > 50 µg/mL
- MIC [2]: 3.13 µg/mL (≈ 10.5 µM)
- MFC [3]: > 50 µg/mL
- MIC [3]: 3.13 µg/mL (≈ 10.5 µM)
- MFC [4]: > 50 µg/mL
- MIC [4]: 6.25 µg/mL (≈ 20.9 µM)
- MFC [5]: > 200 µg/mL
- MIC [5]: > 200 µg/mL
- MFC [6]: > 50 µg/mL
- MIC [6]: 3.13 µg/mL (≈ 10.5 µM)
- MFC [7]: > 200 µg/mL
- MIC [7]: > 200 µg/mL
- MFC [8]: > 50 µg/mL
- MIC [8]: 6.25 µg/mL (≈ 20.9 µM)
- MFC [9]: > 200 µg/mL
- MIC [9]: > 200 µg/mL
- MFC [10]: > 200 µg/mL
- MIC [10]: > 200 µg/mL
- MFC [11]: > 200 µg/mL
- MIC [11]: > 200 µg/mL
- MFC [12]: > 200 µg/mL
- MIC [12]: > 200 µg/mL
- MFC [13]: > 200 µg/mL
- MIC [13]: > 200 µg/mL

Structure (SMILES): CCOC(=O)c1sc2ccccc2c1Nc1ccc(F)cc1
- MFC [1]: > 200 µg/mL
- MIC [1]: > 200 µg/mL
- MFC [2]: > 200 µg/mL
- MIC [2]: > 200 µg/mL
- MFC [3]: > 200 µg/mL
- MIC [3]: > 200 µg/mL
- MFC [4]: > 200 µg/mL
- MIC [4]: > 200 µg/mL
- MFC [5]: > 200 µg/mL
- MIC [5]: > 200 µg/mL
- MFC [6]: > 200 µg/mL
- MIC [6]: > 200 µg/mL
- MFC [7]: > 200 µg/mL
- MIC [7]: > 200 µg/mL
- MFC [8]: > 200 µg/mL
- MIC [8]: > 200 µg/mL
- MFC [9]: > 200 µg/mL
- MIC [9]: > 200 µg/mL
- MFC [10]: > 200 µg/mL
- MIC [10]: > 200 µg/mL
- MFC [11]: > 200 µg/mL
- MIC [11]: > 200 µg/mL
- MFC [12]: > 200 µg/mL
- MIC [12]: > 200 µg/mL
- MFC [13]: > 200 µg/mL
- MIC [13]: > 200 µg/mL

Structure (SMILES): CCOC(=O)c1sc2ccccc2c1Nc1ccc(OC)cc1OC
- MFC [1]: > 200 µg/mL
- MIC [1]: > 200 µg/mL
- MFC [2]: > 200 µg/mL
- MIC [2]: > 200 µg/mL
- MFC [3]: > 200 µg/mL
- MIC [3]: > 200 µg/mL
- MFC [4]: > 200 µg/mL
- MIC [4]: > 200 µg/mL
- MFC [5]: > 200 µg/mL
- MIC [5]: > 200 µg/mL
- MFC [6]: > 200 µg/mL
- MIC [6]: > 200 µg/mL
- MFC [7]: > 200 µg/mL
- MIC [7]: > 200 µg/mL
- MFC [8]: > 200 µg/mL
- MIC [8]: > 200 µg/mL
- MFC [9]: > 200 µg/mL
- MIC [9]: > 200 µg/mL
- MFC [10]: > 200 µg/mL
- MIC [10]: > 200 µg/mL
- MFC [11]: > 200 µg/mL
- MIC [11]: > 200 µg/mL
- MFC [12]: > 200 µg/mL
- MIC [12]: > 200 µg/mL
- MFC [13]: > 200 µg/mL
- MIC [13]: > 200 µg/mL
